In paper PMC4576835 (Clinical and experimental pharmacology & physiology, 2009):

Tests used:
[1] = target: T1, glypican-1 binding to Slit protein (Homo sapiens, UniProt O94813, DEL1116-1124); assay: ELISA of glypican-1–Fc binding to immobilised human full-length Slit-2
T1 sequence (O94813 with tags, fused parts or gaps DEL1116-1124): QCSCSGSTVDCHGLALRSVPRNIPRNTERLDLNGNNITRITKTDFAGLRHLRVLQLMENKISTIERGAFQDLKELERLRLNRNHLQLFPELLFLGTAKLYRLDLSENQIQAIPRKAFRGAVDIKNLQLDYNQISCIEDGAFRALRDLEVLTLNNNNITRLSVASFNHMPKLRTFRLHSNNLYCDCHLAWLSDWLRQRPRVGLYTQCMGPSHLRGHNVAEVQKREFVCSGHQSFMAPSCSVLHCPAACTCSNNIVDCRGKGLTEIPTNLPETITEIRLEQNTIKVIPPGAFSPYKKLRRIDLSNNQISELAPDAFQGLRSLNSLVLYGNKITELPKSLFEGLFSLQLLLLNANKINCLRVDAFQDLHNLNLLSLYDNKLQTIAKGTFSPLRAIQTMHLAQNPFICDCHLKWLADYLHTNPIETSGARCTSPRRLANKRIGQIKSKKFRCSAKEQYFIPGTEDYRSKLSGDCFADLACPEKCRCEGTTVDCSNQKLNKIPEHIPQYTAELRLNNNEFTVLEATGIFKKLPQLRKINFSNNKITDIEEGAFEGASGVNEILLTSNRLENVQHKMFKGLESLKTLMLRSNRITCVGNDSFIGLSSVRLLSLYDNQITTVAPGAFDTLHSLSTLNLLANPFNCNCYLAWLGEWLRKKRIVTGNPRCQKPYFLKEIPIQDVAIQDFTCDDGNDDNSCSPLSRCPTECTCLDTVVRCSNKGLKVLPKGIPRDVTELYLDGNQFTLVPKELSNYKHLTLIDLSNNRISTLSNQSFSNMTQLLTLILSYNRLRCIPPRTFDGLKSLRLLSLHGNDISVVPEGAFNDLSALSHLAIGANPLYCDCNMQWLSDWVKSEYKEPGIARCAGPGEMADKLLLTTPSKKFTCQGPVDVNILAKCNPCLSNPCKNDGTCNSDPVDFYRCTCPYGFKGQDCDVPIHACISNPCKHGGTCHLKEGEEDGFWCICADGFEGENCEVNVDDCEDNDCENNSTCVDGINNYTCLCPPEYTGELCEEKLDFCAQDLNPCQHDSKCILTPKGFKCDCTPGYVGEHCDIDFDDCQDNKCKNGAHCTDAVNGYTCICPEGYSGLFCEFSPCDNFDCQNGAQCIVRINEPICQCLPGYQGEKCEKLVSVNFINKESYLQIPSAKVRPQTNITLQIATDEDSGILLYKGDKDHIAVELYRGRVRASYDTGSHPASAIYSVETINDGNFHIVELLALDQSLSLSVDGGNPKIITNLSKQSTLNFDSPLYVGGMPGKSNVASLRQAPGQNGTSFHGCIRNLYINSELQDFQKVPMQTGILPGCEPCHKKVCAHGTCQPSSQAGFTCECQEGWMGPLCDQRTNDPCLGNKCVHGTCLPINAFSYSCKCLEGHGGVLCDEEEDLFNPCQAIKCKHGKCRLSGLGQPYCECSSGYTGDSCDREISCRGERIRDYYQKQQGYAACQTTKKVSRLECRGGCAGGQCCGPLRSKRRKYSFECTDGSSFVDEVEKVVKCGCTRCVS
Summary of the method: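 Wells coated overnight with His-tagged uncleavable full-length human Slit-2 (HEK293-expressed, Ni-agarose purified), 5 μg/well in PBS; blocked 2 h with 10% FBS/TBST. Glycanated glypican-1–Fc (HEK293, DEAE then protein A) added at 1 μg/mL in PBS, 18 h, room temperature. Detection: biotinylated anti-human Fc, HRP-streptavidin, o-phenylenediamine, 450 nm. Non-specific binding from BSA-coated wells; bound amount read from glypican-1–Fc standard curve; replicates.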

[2] = in whole blood; cited from earlier work

Cc1ccc(C(=O)Nc2ccc(S(=O)(=O)O)c3cc(S(=O)(=O)O)cc(S(=O)(=O)O)c23)cc1NC(=O)c1cccc(NC(=O)Nc2cccc(C(=O)Nc3cc(C(=O)Nc4ccc(S(=O)(=O)O)c5cc(S(=O)(=O)O)cc(S(=O)(=O)O)c45)ccc3C)c2)c1 [suramin]
inhibition at 5 µM ([1]; read-out: inhibition of glypican binding to Slit): 53%

CO[C@H]1O[C@H](COS(=O)(=O)O)[C@@H](O[C@@H]2O[C@@H](C(=O)O)[C@@H](O[C@H]3O[C@H](COS(=O)(=O)O)[C@@H](O[C@@H]4O[C@H](C(=O)O)[C@@H](O[C@H]5O[C@H](COS(=O)(=O)O)[C@@H](O)[C@H](O)[C@H]5NS(=O)(=O)O)[C@H](O)[C@H]4O)[C@H](OS(=O)(=O)O)[C@H]3NS(=O)(=O)O)[C@H](O)[C@H]2OS(=O)(=O)O)[C@H](O)[C@H]1NS(=O)(=O)O [fondaparinux]
inhibition of glypican–Slit binding (in words) ([1]; at concentrations up to 50 μmol/L): completely inactive

O=S(=O)(O)c1cc2c(O)c(c1)Cc1cc(S(=O)(=O)O)cc(c1O)Cc1cc(S(=O)(=O)O)cc(c1O)Cc1cc(S(=O)(=O)O)cc(c1O)Cc1cc(S(=O)(=O)O)cc(c1O)Cc1cc(S(=O)(=O)O)cc(c1O)Cc1cc(S(=O)(=O)O)cc(c1O)Cc1cc(S(=O)(=O)O)cc(c1O)C2 [GL-522-Y-1, cyclic octaphenol-octasulphonic acid]
anticoagulant activity [2]: no significant anticoagulant activity
inhibition of glypican binding to Slit ([1]; at 5 μmol/L): 61%
inhibition of glypican binding to Slit ([1]; at 50 μmol/L): 67%
